Test results as given in ChEMBL document CHEMBL1157589, “Antifungal 3,5-disubstituted furanones: From 5-acyloxymethyl to 5-alkylidene derivatives” (Bioorg Med Chem, 2010).
≈ marks a conversion by molar mass, not a printed value.

Key:
[1] = test system: Candida albicans; experiment: Antifungal activity against Candida albicans ATCC 44859 after 48 hrs by microdilution method; format: functional; details: ATCC 44859, 48 h
Procedure, shortened: (§1)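 Yeasts held on Sabouraud dextrose agar. MIC by NCCLS M27-A broth microdilution in RPMI 1640 with L-glutamine, buffered with 0.165 M MOPS to pH 7.0. Compounds in DMSO (≤2% final), twofold dilutions 500–0.48. Final inoculum 5 × 10³ ± 0.2 cfu mL⁻¹. Incubated at 35 °C; absorbance at 540 nm read at 24 and 48 h. MIC is 80% growth inhibition versus control; run twice in duplicate.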

[2] = test system: Candida albicans; experiment: Antifungal activity against Candida albicans ATCC 90028 after 24 hrs by microdilution method; format: functional; details: ATCC 90028, 24 h; procedure, shortened: as §1
[3] = test system: Candida albicans; experiment: Antifungal activity against Candida albicans ATCC 90028 after 48 hrs by microdilution method; format: functional; details: ATCC 90028, 48 h; procedure, shortened: as §1
[4] = test system: Candida parapsilosis; experiment: Antifungal activity against Candida parapsilosis ATCC 22019 after 24 hrs by microdilution method; format: functional; details: Lodderomyces parapsilosis, ATCC 22019, 24 h; procedure, shortened: as §1
[5] = test system: Candida parapsilosis; experiment: Antifungal activity against Candida parapsilosis ATCC 22019 after 48 hrs by microdilution method; format: functional; details: Lodderomyces parapsilosis, ATCC 22019, 48 h; procedure, shortened: as §1
[6] = test system: Pichia kudriavzevii; experiment: Antifungal activity against Candida krusei ATCC 6258 after 24 hrs by microdilution method; format: functional; details: ATCC 6258, 24 h; procedure, shortened: as §1
[7] = test system: Pichia kudriavzevii; experiment: Antifungal activity against Candida krusei ATCC 6258 after 48 hrs by microdilution method; format: functional; details: ATCC 6258, 48 h; procedure, shortened: as §1
[8] = test system: Pichia kudriavzevii; experiment: Antifungal activity against Candida krusei E28 after 24 hrs by microdilution method; format: functional; details: E28, 24 h; procedure, shortened: as §1
[9] = test system: Pichia kudriavzevii; experiment: Antifungal activity against Candida krusei E28 after 48 hrs by microdilution method; format: functional; details: E28, 48 h; procedure, shortened: as §1
[10] = test system: Candida tropicalis; experiment: Antifungal activity against Candida tropicalis 156 after 24 hrs by microdilution method; format: functional; details: Candida tropicalis, 156, 24 h; procedure, shortened: as §1
[11] = test system: Candida tropicalis; experiment: Antifungal activity against Candida tropicalis 156 after 48 hrs by microdilution method; format: functional; details: Candida tropicalis, 156, 48 h; procedure, shortened: as §1
[12] = test system: Nakaseomyces glabratus; experiment: Antifungal activity against Candida glabrata 20/I after 24 hrs by microdilution method; format: functional; procedure, shortened: as §1
[13] = test system: Nakaseomyces glabratus; experiment: Antifungal activity against Candida glabrata 20/I after 48 hrs by microdilution method; format: functional; procedure, shortened: as §1
[14] = test system: Clavispora lusitaniae; experiment: Antifungal activity against Candida lusitaniae 2446/I after 24 hrs by microdilution method; format: functional; procedure, shortened: as §1
[15] = test system: Clavispora lusitaniae; experiment: Antifungal activity against Candida lusitaniae 2446/I after 48 hrs by microdilution method; format: functional; procedure, shortened: as §1
[16] = test system: Trichosporon beigelii; experiment: Antifungal activity against Trichosporon beigelii 1188 after 24 hrs by microdilution method; format: functional; details: Trichosporon beigelii, 1188, 24 h; procedure, shortened: as §1
[17] = test system: Trichosporon beigelii; experiment: Antifungal activity against Trichosporon beigelii 1188 after 48 hrs by microdilution method; format: functional; details: Trichosporon beigelii, 1188, 48 h; procedure, shortened: as §1
[18] = test system: Aspergillus fumigatus; experiment: Antifungal activity against Aspergillus fumigatus 231 after 24 hrs by microdilution method; format: functional; details: Aspergillus fumigatus, 231, 24 h
Procedure, shortened: (§2)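 Filamentous strains held on Sabouraud dextrose agar. NCCLS M27-A broth microdilution in RPMI 1640 with L-glutamine and 0.165 M MOPS, pH 7.0. DMSO diluent ≤2% final; twofold dilutions 500–0.48. Inoculum 5 × 10³ ± 0.2 cfu mL⁻¹ final.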

[19] = test system: Aspergillus fumigatus; experiment: Antifungal activity against Aspergillus fumigatus 231 after 48 hrs by microdilution method; format: functional; details: Aspergillus fumigatus, 231, 48 h; procedure, shortened: as §2
[20] = test system: Lichtheimia corymbifera; experiment: Antifungal activity against Absidia corymbifera 272 after 24 hrs by microdilution method; format: functional; details: Lichtheimia corymbifera, 272, 24 h; procedure, shortened: as §2
[21] = test system: Lichtheimia corymbifera; experiment: Antifungal activity against Absidia corymbifera 272 after 48 hrs by microdilution method; format: functional; details: Lichtheimia corymbifera, 272, 48 h; procedure, shortened: as §2
[22] = test system: Trichophyton mentagrophytes; experiment: Antifungal activity against Trichophyton mentagrophytes 445 after 72 hrs by microdilution method; format: functional; details: Trichophyton mentagrophytes, 445, 72 h
Procedure, shortened: (§3)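 Dermatophyte held on Sabouraud dextrose agar. M27-A microdilution in MOPS-buffered (0.165 M, pH 7.0) RPMI 1640 with L-glutamine. DMSO ≤2% final; twofold dilutions 500–0.48. Inoculum 5 × 10³ ± 0.2 cfu mL⁻¹ final. Incubated at 35 °C; MIC read visually at 72 and 120 h as 80% inhibition of control growth; determined twice in duplicate.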

[23] = test system: Trichophyton mentagrophytes; experiment: Antifungal activity against Trichophyton mentagrophytes 445 after 120 hrs by microdilution method; format: functional; details: Trichophyton mentagrophytes, 445, 120 h; procedure, shortened: as §3
[24] = test system: L1210; experiment: Cytostatic activity against mouse L1210 cells after 72 hrs by XTT assay; format: functional, cell-based
Procedure, shortened: (§4)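 Leukemia cells (L1210 ATCC CCL 219, CCRF-CEM ATCC CCL 119, HL-60 ATCC CCL 240) grown in 24-well plates in RPMI 1640 with fetal calf serum. Growth assessed 72 h after drug addition. Viability measured by XTT spectrophotometric assay; potency given as IC50.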

[25] = test system: HL-60; experiment: Cytostatic activity against human HL60 cells after 72 hrs by XTT assay; format: functional, cell-based; procedure, shortened: as §4
[26] = test system: CCRF-CEM; experiment: Cytostatic activity against human CCRF-CEM cells after 72 hrs by XTT assay; format: functional, cell-based; procedure, shortened: as §4
[27] = test system: Candida albicans; experiment: Antifungal activity against Candida albicans ATCC 44859 after 24 hrs by microdilution method; format: functional; details: ATCC 44859, 24 h; procedure, shortened: as §1
[28] = test system: HeLa S3; experiment: Cytostatic activity against human HeLaS3 cells after 48 hrs by XTT assay
[29] = Homo sapiens, CCRF-CEM, 72 h, read-out: IC50
[30] = Homo sapiens, HeLa S3, 48 h, read-out: IC50

Row | Structure (SMILES) | MIC80 [1] [µM] | MIC80 [2] [µM] | MIC80 [3] [µM] | MIC80 [4] [µM] | MIC80 [5] [µM] | MIC80 [6] [µM] | MIC80 [7] [µM] | MIC80 [8] [µM] | MIC80 [9] [µM] | MIC80 [10] [µM] | MIC80 [11] [µM] | MIC80 [12] [µM] | MIC80 [13] [µM] | MIC80 [14] [µM] | MIC80 [15] [µM] | MIC80 [16] [µM] | MIC80 [17] [µM] | MIC80 [18] [µM] | MIC80 [19] [µM] | MIC80 [20] [µM] | further results
1 | O=C1OC(COc2ccc(C(=O)O)cc2)C=C1c1ccc(Br)cc1 (centres undefined) | 1.95 (≈ 0.759 µg/mL) | 0.97 (≈ 0.378 µg/mL) | 3.9 (≈ 1.52 µg/mL) | 7.81 (≈ 3.04 µg/mL) | 15.6 (≈ 6.08 µg/mL) | 7.81 (≈ 3.04 µg/mL) | 15.6 (≈ 6.08 µg/mL) | 7.81 (≈ 3.04 µg/mL) | 15.6 (≈ 6.08 µg/mL) | 3.9 (≈ 1.52 µg/mL) | 7.81 (≈ 3.04 µg/mL) | 0.97 (≈ 0.378 µg/mL) | 1.95 (≈ 0.759 µg/mL) | 3.9 (≈ 1.52 µg/mL) | 7.81 (≈ 3.04 µg/mL) | 7.81 (≈ 3.04 µg/mL) | 15.6 (≈ 6.08 µg/mL) | 1.95 (≈ 0.759 µg/mL) | 3.9 (≈ 1.52 µg/mL) | 15.6 (≈ 6.08 µg/mL) | MIC80 [21]: 62.5 µM (≈ 24.3 µg/mL); MIC80 [22]: 0.97 µM (≈ 0.378 µg/mL); MIC80 [23]: 0.97 µM (≈ 0.378 µg/mL); IC50 ([24]; Mus musculus, L1210, 72 h, read-out: IC50): 12.3 µM; IC50 ([25]; Homo sapiens, HL-60, 72 h, read-out: IC50): 19.4 µM; IC50 [26, 29]: 8.7 µM; MIC80 [27]: 0.48 µM (≈ 0.187 µg/mL); IC50 [28, 30]: 2.69 µM
2 | CC(=O)OC/C=C1/C=C(c2ccc(Br)cc2)C(=O)O1 | 31.2 (≈ 10.1 µg/mL) | 31.2 (≈ 10.1 µg/mL) | 62.5 (≈ 20.2 µg/mL) | 31.2 (≈ 10.1 µg/mL) | 62.5 (≈ 20.2 µg/mL) | 7.81 (≈ 2.52 µg/mL) | 62.5 (≈ 20.2 µg/mL) | 62.5 (≈ 20.2 µg/mL) | 62.5 (≈ 20.2 µg/mL) | 31.2 (≈ 10.1 µg/mL) | 125 (≈ 40.4 µg/mL) | 31.2 (≈ 10.1 µg/mL) | 62.5 (≈ 20.2 µg/mL) | 62.5 (≈ 20.2 µg/mL) | 125 (≈ 40.4 µg/mL) | 31.2 (≈ 10.1 µg/mL) | 31.2 (≈ 10.1 µg/mL) | 15.6 (≈ 5.05 µg/mL) | 31.2 (≈ 10.1 µg/mL) | 31.2 (≈ 10.1 µg/mL) | MIC80 [21]: 31.2 µM (≈ 10.1 µg/mL); MIC80 [22]: 7.81 µM (≈ 2.52 µg/mL); MIC80 [23]: 15.6 µM (≈ 5.05 µg/mL); IC50 ([24]; l1210): Not Active; IC50 ([25]; hl-60): Not Active; IC50 [26, 29]: 4.32 µM; MIC80 [27]: 7.81 µM (≈ 2.52 µg/mL); IC50 [28, 30]: 4.18 µM
3 | O=C1O/C(=C\CCO)C=C1c1ccc(Br)cc1 | 125 (≈ 36.9 µg/mL) | 125 (≈ 36.9 µg/mL) | 250 (≈ 73.8 µg/mL) | 125 (≈ 36.9 µg/mL) | 125 (≈ 36.9 µg/mL) | 125 (≈ 36.9 µg/mL) | 250 (≈ 73.8 µg/mL) | 250 (≈ 73.8 µg/mL) | 250 (≈ 73.8 µg/mL) | 125 (≈ 36.9 µg/mL) | 250 (≈ 73.8 µg/mL) | 62.5 (≈ 18.4 µg/mL) | 250 (≈ 73.8 µg/mL) | 125 (≈ 36.9 µg/mL) | 250 (≈ 73.8 µg/mL) | 125 (≈ 36.9 µg/mL) | 125 (≈ 36.9 µg/mL) | 125 (≈ 36.9 µg/mL) | 250 (≈ 73.8 µg/mL) | 62.5 (≈ 18.4 µg/mL) | MIC80 [21]: 62.5 µM (≈ 18.4 µg/mL); MIC80 [22]: 31.2 µM (≈ 9.22 µg/mL); MIC80 [23]: 31.2 µM (≈ 9.22 µg/mL); IC50 ([24]; l1210): Not Active; IC50 ([25]; hl-60): Not Active; IC50 ([26]; ccrf-cem): Not Active; MIC80 [27]: 62.5 µM (≈ 18.4 µg/mL); IC50 ([28]; hela s3): Not Active
